Measured values from ChEMBL document CHEMBL1130346, “A new rational hypothesis for the pharmacophore of the active metabolite of leflunomide, a potent immunosuppressive drug” (J Med Chem, 1997).

Legend:
[1] = organism: Mus musculus; experiment: The compound was tested for in vitro mixed lymphocyte reaction.; type: functional, organism-based
Summary of the method: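 Bidirectional murine MLR using BALB/c and DBA/2 splenocytes isolated on Ficoll-Hypaque. 5×10⁴ cells of each strain were cocultured in triplicate for 96 h with serial dilutions of compound (20 mM DMSO stock), with DMSO-matched controls. Medium was RPMI 1640 with 5% FBS. [³H]thymidine (1 µCi) was added for the last 18 h. IC50 is 50% inhibition of proliferation versus untreated cultures; at least three experiments.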

[2] = In vitro inhibition of lymphocyte activated CD2 antigens induced by monoclonal antibody; type: functional, Homo sapiens
Summary of the method: (§1)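 Human PBMC from healthy donors, separated on Ficoll-Hypaque, at 10⁶ cells/mL in RPMI 1640 with 10% FBS. Cells were incubated with test compounds and stimulated with an optimal concentration of anti-CD3 mAb OKT3 for 24 h at 37 °C in 5% CO₂. CD2, CD25 and CD71 were read by immunofluorescence staining and flow cytometry. IC50 values came from at least two experiments, which differed by less than 10%.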

[3] = In vitro inhibition of lymphocyte activated CD25 antigens induced by monoclonal antibody; type: functional, Homo sapiens; summary of the method: as §1
[4] = In vitro inhibition of lymphocyte activated CD71 antigens induced by monoclonal antibody; type: functional, Homo sapiens; summary of the method: as §1
[5] = test system: Mus musculus; experiment: Inhibition of paw edema formation in mouse after an peroral dose of 10 mg/kg; Thickness of paw =2.45+/-0.14 mm; type: functional; settings: route oral
[6] = In vitro inhibition of expression of lymphocyte activated CD2 antigens induced by monoclonal antibody; type: functional; settings: Homo sapiens; summary of the method: as §1
[7] = In vitro inhibition of expression of lymphocyte activated CD25 antigens induced by monoclonal antibody; type: functional; settings: Homo sapiens; summary of the method: as §1
[8] = In vitro inhibition of expression of lymphocyte activated CD71 antigens induced by monoclonal antibody; type: functional; settings: Homo sapiens; summary of the method: as §1
[9] = test system: Mus musculus; experiment: Inhibition of paw edema formation in mouse after an ip dose of 10 mg/kg; Thickness of paw = 2.38+/-0.07 mm; type: functional; settings: route intraperitoneal
[10] = organism: Mus musculus; experiment: animal or person; settings: ip, read-out: Inhibition
[11] = organism: Mus musculus; experiment: animal or person; settings: ip, read-out: Inhibition; remark: listed apart in the source

| IC50 [1] [µM] | IC50 [2] [µM] | IC50 [3] [µM] | IC50 [4] [µM] | IC50 [6] [µM] | IC50 [7] [µM] | IC50 [8] [µM] | Compound | inhibition in vivo at 10 mg/kg [5] [%] | inhibition in vivo at 10 mg/kg [9] [%] | inhibition in vivo at 50 mg/kg [10] [%] | inhibition in vivo at 5 mg/kg [11] [%] |
| --- | --- | --- | --- | --- | --- | --- | --- | --- | --- | --- | --- |
| 45.9 | 95.4 | > 100 | > 100 | – | – | – | O=C1COC(O)=C1C(=O)Nc1ccc(C(F)(F)F)cc1 | – | – | – | – |
| 11.9 | 15.3 | 18.4 | 18.8 | – | – | – | CC(O)=C(C(=O)Nc1ccc(C(F)(F)F)cc1)C(=O)Nc1ccc(C(F)(F)F)cc1 | – | – | – | – |
| 71.6 | 90.8 | 96.4 | 78.1 | – | – | – | CCO/C(O)=C(/C(C)=O)C(=O)Nc1ccc(C(F)(F)F)cc1 | – | – | – | – |
| 9.6 | – | – | – | 126 | 130 | > 100 | Cc1oncc1C(=O)Nc1ccc(C(F)(F)F)cc1 [LEFLUNOMIDE] | 45 | – | – | – |
| 3.4 | 13.8 | 14.8 | 66.5 | – | – | – | O=C1CCC(O)=C1C(=O)Nc1ccc(C(F)(F)F)cc1 | – | – | – | – |
| 1.25 | 2.9 | 2.9 | 11 | – | – | – | O=C1CCCC(O)=C1C(=O)Nc1ccc(C(F)(F)F)cc1 | – | – | – | – |
| 1.65 | 3 | 2.4 | 4.4 | – | – | – | O=C(Nc1ccc(C(F)(F)F)cc1)c1ccccc1O | – | 43 | – | – |
| – | – | – | – | – | – | – | C/C=C/C[C@@H](C)[C@@H](O)[C@H]1C(=O)N[C@@H](CC)C(=O)N(C)CC(=O)N(C)[C@@H](CC(C)C)C(=O)N[C@@H](C(C)C)C(=O)N(C)[C@@H](CC(C)C)C(=O)N[C@@H](C)C(=O)N[C@H](C)C(=O)N(C)[C@@H](CC(C)C)C(=O)N(C)[C@@H](CC(C)C)C(=O)N(C)[C@@H](C(C)C)C(=O)N1C [CYCLOSPORINE] | – | – | 83 | 48 |
| 41.3 | 50.9 | 89.9 | 74.6 | – | – | – | C/C(O)=C(\C#N)C(=O)Nc1ccc(C(F)(F)F)cc1 [TERIFLUNOMIDE] | – | – | – | – |
